Here are results for 1 compound from publication PMC8162940 (Nature chemical biology, 2021).

For one assay, the target named is Ikaros (Mus musculus, UniProt Q03267+Q8C7D2, I391V). In words: Ikaros levels in murine splenocytes, flow cytometry. It counts as cell-based. As to conditions: Crbn^I391V/I391V but not wildtype cells, 1 μM, 16h.
Another assay concerns IL-2. In words: IL-2 secretion from stimulated Jurkat cells. Type of assay: cell-based, human. As to conditions: Jurkat cells pre-treated with 1 μM for 18h, then stimulated 24h. The procedure, abridged:
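Jurkat cells were pre-incubated 18 h with 1 μM test compound, then activated with ImmunoCult CD3/CD28 activator for 24 h, and supernatant IL-2 was measured by AlphaLISA. Mean ± SD of 3 (unstimulated) or 4 (stimulated) biological samples, representative of 2 experiments. Two-way ANOVA with Bonferroni correction.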

Sequence of Ikaros (Q03267 whole entry): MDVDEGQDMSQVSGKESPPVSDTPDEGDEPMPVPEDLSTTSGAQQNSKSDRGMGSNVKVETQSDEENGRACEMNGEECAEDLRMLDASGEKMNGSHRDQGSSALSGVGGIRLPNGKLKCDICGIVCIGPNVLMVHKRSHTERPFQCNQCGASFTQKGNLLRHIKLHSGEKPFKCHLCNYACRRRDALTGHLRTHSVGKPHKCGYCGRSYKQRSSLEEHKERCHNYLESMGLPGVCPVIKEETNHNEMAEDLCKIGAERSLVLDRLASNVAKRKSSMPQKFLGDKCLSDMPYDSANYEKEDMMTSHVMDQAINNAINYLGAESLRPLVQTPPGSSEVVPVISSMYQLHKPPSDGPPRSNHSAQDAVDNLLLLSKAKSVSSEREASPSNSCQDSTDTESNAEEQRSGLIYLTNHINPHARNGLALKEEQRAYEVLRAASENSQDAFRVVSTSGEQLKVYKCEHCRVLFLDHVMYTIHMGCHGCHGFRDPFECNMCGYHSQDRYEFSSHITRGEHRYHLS
Sequence of Ikaros (Q8C7D2 whole entry I391V): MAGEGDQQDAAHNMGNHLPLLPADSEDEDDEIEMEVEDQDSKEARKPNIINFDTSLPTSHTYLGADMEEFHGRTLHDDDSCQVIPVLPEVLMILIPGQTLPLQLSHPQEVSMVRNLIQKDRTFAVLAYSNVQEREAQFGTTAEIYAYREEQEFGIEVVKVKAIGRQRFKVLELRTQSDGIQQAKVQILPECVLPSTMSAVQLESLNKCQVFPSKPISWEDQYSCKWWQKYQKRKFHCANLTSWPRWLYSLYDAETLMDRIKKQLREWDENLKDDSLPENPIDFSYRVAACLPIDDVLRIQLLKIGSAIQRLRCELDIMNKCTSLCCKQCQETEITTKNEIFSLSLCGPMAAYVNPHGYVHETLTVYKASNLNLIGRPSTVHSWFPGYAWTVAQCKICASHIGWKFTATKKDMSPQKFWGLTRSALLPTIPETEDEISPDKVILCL
Sequence of Ikaros (Q3U1J4 whole entry partner): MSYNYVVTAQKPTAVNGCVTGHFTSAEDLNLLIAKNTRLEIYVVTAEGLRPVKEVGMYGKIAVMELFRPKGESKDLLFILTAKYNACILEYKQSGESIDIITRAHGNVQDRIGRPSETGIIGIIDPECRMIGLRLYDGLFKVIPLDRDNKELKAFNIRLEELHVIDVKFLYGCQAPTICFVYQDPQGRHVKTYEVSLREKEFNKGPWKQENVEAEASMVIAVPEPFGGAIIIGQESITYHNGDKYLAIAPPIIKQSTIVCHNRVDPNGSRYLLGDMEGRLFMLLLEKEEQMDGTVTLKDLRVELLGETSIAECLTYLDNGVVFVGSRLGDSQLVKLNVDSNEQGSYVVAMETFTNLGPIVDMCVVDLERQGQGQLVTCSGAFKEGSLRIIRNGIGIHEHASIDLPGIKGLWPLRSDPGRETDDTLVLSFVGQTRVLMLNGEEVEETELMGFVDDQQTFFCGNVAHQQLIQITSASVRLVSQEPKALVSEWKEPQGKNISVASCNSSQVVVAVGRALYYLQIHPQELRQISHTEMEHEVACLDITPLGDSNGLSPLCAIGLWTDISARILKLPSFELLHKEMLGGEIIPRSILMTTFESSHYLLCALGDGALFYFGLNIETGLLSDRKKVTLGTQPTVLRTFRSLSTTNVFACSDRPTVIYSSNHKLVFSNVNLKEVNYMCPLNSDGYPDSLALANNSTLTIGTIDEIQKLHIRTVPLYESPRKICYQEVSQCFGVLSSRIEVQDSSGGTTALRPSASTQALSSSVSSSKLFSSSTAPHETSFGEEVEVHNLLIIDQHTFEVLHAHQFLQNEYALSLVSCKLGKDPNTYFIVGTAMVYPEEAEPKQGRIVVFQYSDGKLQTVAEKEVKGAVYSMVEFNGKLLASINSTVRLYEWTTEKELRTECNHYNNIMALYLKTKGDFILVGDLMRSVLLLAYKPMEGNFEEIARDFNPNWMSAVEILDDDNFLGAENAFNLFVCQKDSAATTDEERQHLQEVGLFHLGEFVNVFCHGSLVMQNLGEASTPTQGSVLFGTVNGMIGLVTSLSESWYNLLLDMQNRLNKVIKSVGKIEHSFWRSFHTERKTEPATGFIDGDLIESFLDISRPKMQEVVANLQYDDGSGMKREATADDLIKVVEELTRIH

In the case of `Nc1cccc2c1CN(C1CCC(=O)NC1=O)C2=O` (centres unmarked) [lenalidomide], on Ikaros, the “Ikaros degradation in splenocytes” value is “induced selective degradation of Ikaros”. In the assay with IL-2, the IL-2 secretion entry is reported as “enhanced IL-2 secretion”.
